Results gathered from unrelated publications.
Protocols differ between the studies behind these lines.
KAT2B: Histone acetyltransferase KAT2B (KAT2B, Homo sapiens, UniProt Q92831)
BCKDK: Branched-chain alpha-ketoacid dehydrogenase kinase (BCKDK, Homo sapiens, UniProt O14874)
PDE8A: High affinity cAMP-specific and IBMX-insensitive 3',5'-cyclic phosphodiesterase 8A (PDE8A, Homo sapiens, UniProt O60658)
murD: UDP-N-acetylmuramoylalanine--D-glutamate ligase (murD, Escherichia coli K-12, UniProt P14900)
PTPN7: Tyrosine-protein phosphatase non-receptor type 7 (PTPN7, Homo sapiens, UniProt P35236)
HDAC1: Histone deacetylase 1 (HDAC1, Homo sapiens, UniProt Q13547)
CYP2A6: Cytochrome P450 2A6 (CYP2A6, Homo sapiens, UniProt P11509)
SLC47A2: Multidrug and toxin extrusion protein 2 (SLC47A2, Homo sapiens, UniProt Q86VL8)
ALOX5: Polyunsaturated fatty acid 5-lipoxygenase (ALOX5, Homo sapiens, UniProt P09917)

SMILES	target	test	system	conditions	IC50 [µM]
COc1ccc(S(=O)(=O)ON=C2C=C(C)C(=O)C(C)=C2)cc1	KAT2B	enzyme activity, inhibitor, radiometric	–	–	34.7
CC(C)c1cccc2c(/C=C/c3ccccc3)cc(-c3ccc(-c4ccc(C(=O)O)cc4)[nH]3)nc12	Retinoic acid receptor gamma (RARG, Homo sapiens, UniProt P13631)	reporter gene, antagonist	–	–	> 3.3
CNC(=O)c1cc2c(Oc3ccc(NC(=O)C4(C(=O)Nc5ccc(F)cc5)CC4)cc3)ccnc2cc1OC	Ephrin type-A receptor 8 (EPHA8, Homo sapiens, UniProt P29322)	enzyme activity, inhibitor, radiometric	–	–	0.034
CCCc1nc2c(C)cc(-c3nc4ccccc4n3C)cc2n1Cc1ccc(-c2ccccc2C(=O)O)cc1	BCKDK	enzyme activity, inhibitor	–	–	> 300
COc1cc(/C=C2\SC(=O)NC2=O)cc(F)c1OCCNc1nc2c(cnn2C2CCCC2)c(=O)[nH]1	PDE8A	enzyme activity, inhibitor	–	–	0.091
O=[N+]([O-])c1ccc(S(=O)(=O)Oc2ccccc2C=NNS(=O)(=O)c2ccc3ccccc3c2)cc1	murD	enzyme activity, inhibitor, absorbance	–	–	74
O=C(O)c1cc(O)c2c(c1)[C@H]([C@H]1c3cc(C(=O)O)cc(O)c3C(=O)c3c(O[C@@H]4O[C@H](CO)[C@@H](O)[C@H](O)[C@H]4O)cccc31)c1cccc(O[C@@H]3O[C@H](CO)[C@@H](O)[C@H](O)[C@H]3O)c1C2=O	PTPN7	enzyme activity, inhibitor, fluorescence	–	–	1
CCCC[C@H](NC(=O)[C@H](C)c1c(C)[nH]c2ccc(O)cc12)c1ncc(-c2cc3ccccc3nc2OC)[nH]1	HDAC1	enzyme activity, inhibitor	–	–	0.04
C=CC(=O)Nc1cc(Nc2nccc(Nc3cc(Cl)c(F)cc3C(C)(C)O)n2)c(OC)cc1N1CC[C@@H](N(C)C)C1	CYP2A6	enzyme activity, inhibitor	human, liver microsomes	–	> 30
O=C(O)C(=O)CC(=O)c1cccc(N(Cc2ccccc2)Cc2ccccc2)c1	PTPN7	enzyme activity, inhibitor, absorbance	–	pH 7	87
CN(C)CCC=C1c2ccccc2CCc2ccccc21	SLC47A2	transporter uptake, inhibitor, radiometric	HEK293	5 min	> 500
CCc1cc(/C(C)=N/OCc2ccc(C3CCCCC3)c(C(F)(F)F)c2)ccc1CN1CC(C(=O)O)C1	CYP2A6	enzyme activity, inhibitor	human, liver microsomes	20 min	> 1.1
CCCCCc1cc(O)c(C/C=C(\C)CCC=C(C)C)c(O)c1	ALOX5	enzyme activity, inhibitor	–	–	0.7
CCCCCCCc1ccc(CCc2cccc(O)c2C(=O)O)cc1	KAT2B	enzyme activity, inhibitor, radiometric	–	–	> 200
COc1cc(C[C@H]2C(=O)OC[C@@H]2Cc2ccc(OC)c(OC)c2)ccc1O	PDE8A	enzyme activity, inhibitor	–	–	> 20
CN1CCN(c2ccc(Nc3ncc4cc(C#N)c(=O)n(C5CCCC5)c4n3)cc2)CC1	Serine/threonine-protein kinase PLK2 (PLK2, Homo sapiens, UniProt Q9NYY3)	enzyme activity, inhibitor	–	–	2.17
Cc1ccc(-c2cc(-c3ccc(-c4ccc(C(=O)O)cc4)[nH]3)nc3c(C(C)C)cccc23)cc1	Retinoic acid receptor beta (RARB, Homo sapiens, UniProt P10826)	reporter gene, antagonist	–	–	> 3.3
CSc1ccc(/C=C2/C(C)=C(CC(=O)O)c3cc(F)ccc32)cc1	PDE8A	enzyme activity, inhibitor	–	–	> 100

SMILES	target	test	system	conditions	IC50 [µM]
CC/C=C\C/C=C\C/C=C\C/C=C\C/C=C\CCCC(=O)O	DNA polymerase subunit gamma-1 (POLG, Homo sapiens, UniProt P54098)	enzyme activity, inhibitor	–	–	23.9
CC(C)=CCC[C@@]1(C)C(CC[C@H]2[C@]3(C)CC[C@H](O)C(C)(C)O[C@H]3CC[C@@]2(C)O)=C(C)CC[C@H]1O	ATP-dependent translocase ABCB1 (ABCB1, Homo sapiens, UniProt P08183)	transporter efflux, inhibitor, fluorescence	KB-V1	10 min	20 to 50
N#Cc1ccc(COc2ccccc2C=NNS(=O)(=O)c2ccc3ccccc3c2)cc1	murD	enzyme activity, inhibitor, absorbance	–	–	62
Cc1cnc(-c2ccc(-c3ccc(NC(=O)Nc4c(F)cc(F)cc4F)cc3F)c3c2C(=O)NC3)[nH]1	Tyrosine-protein kinase Yes (YES1, Homo sapiens, UniProt P07947)	enzyme activity, inhibitor	–	–	0.0045
CCCCC(=O)N(Cc1ccc(-c2ccccc2-c2nnn[nH]2)cc1)[C@H](C(=O)O)C(C)C	BCKDK	enzyme activity, inhibitor	–	–	1.67
O=c1c(O)c(-c2ccc(O)cc2)oc2cc(O)cc(O)c12	Histone deacetylase 8 (HDAC8, Homo sapiens, UniProt Q9BY41)	enzyme activity, inhibitor	–	–	7.8
O=C(NO)c1ccc(NC(=O)C2(c3ccccc3)CCCC2)c(F)c1	HDAC1	enzyme activity, inhibitor	–	–	0.181
C=C(C)[C@@H]1CCC(C)=C[C@H]1c1c(O)cc(CCCCC)cc1O	ALOX5	enzyme activity, inhibitor	–	–	4.3
CN/C(=N/CCSCc1nc[nH]c1C)NC#N	SLC47A2	transporter uptake, inhibitor, radiometric	HEK293	5 min, pH 8.5	3.6
COc1ccc(C2=NN(C3CCCCCC3)C(=O)[C@@H]3CC=CC[C@H]23)cc1-c1ccc(C(N)=O)cc1 (relative stereo)	PDE8A	enzyme activity, inhibitor	–	–	> 10
O=C(Nc1ccc(C=NNS(=O)(=O)c2ccc3ccccc3c2)cc1)c1ccccc1[N+](=O)[O-]	murD	enzyme activity, inhibitor, absorbance	–	–	45
CCCCc1nc(Cl)c(CO)n1Cc1ccc(-c2ccccc2-c2nn[nH]n2)cc1	BCKDK	enzyme activity, inhibitor	–	–	19.8
CCS(=O)(=O)N1CC(CC#N)(n2cc(-c3ncnc4[nH]ccc34)cn2)C1	SLC47A2	transporter uptake, inhibitor, radiometric	–	2 min	13.7
CCCCc1ncc(/C=C(\Cc2cccs2)C(=O)O)n1Cc1ccc(C(=O)O)cc1	BCKDK	enzyme activity, inhibitor	–	–	76.4
Cc1ccc(C(=O)Nc2ccc(S(=O)(=O)O)c3cc(S(=O)(=O)O)cc(S(=O)(=O)O)c23)cc1NC(=O)c1cccc(NC(=O)Nc2cccc(C(=O)Nc3cc(C(=O)Nc4ccc(S(=O)(=O)O)c5cc(S(=O)(=O)O)cc(S(=O)(=O)O)c45)ccc3C)c2)c1	PTPN7	enzyme activity, inhibitor, fluorescence	–	–	30
CCCC[C@@H](C(=O)N[C@@H](CC(=O)O)C(=O)N(C)[C@@H](Cc1ccccc1)C(N)=O)N(C)C(=O)[C@H](Cc1c[nH]c2ccccc12)NC(=O)CNC(=O)[C@H](Cc1ccc(O)cc1)NC(=O)[C@H](C)NC(=O)[C@@H](CCC(=O)O)NC(=O)CN1CCN(CC(=O)O)CCN(CC(=O)O)CCN(CC(=O)O)CC1	Gastrin/cholecystokinin type B receptor (Rattus norvegicus, UniProt P30553)	ligand displacement, radioligand	–	–	0.00453
C=C(C)[C@@H]1CCC(C)=C[C@H]1c1c(O)cc(CCC)cc1O	ALOX5	enzyme activity, inhibitor	–	–	4.9
